ChEMBL document CHEMBL1833835, “Synthesis and evaluation of the anti parasitic activity of aromatic nitro compounds” (Eur J Med Chem, 2011)

Legend:
Trypanosoma cruzi [1] = assay: Trypanocidal activity against intracellular amastigote form of Trypanosoma cruzi Tulahuen expressing beta-galactosidase infected in mouse L929 cells after 7 days by microplate reader analysis; type: functional, organism-based; settings: L929, 168 h
[2] = Selectivity index, ratio of IC50 for human PBMC to IC50 for Leishmania amazonensis IFLA/BR/67/PH8
In short: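 Ratio of PBMC proliferation IC50 (PHA-stimulated, MTT, 48 h) to promastigote IC50 (MTT, 48 h).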

Leishmania amazonensis = assay: Antiparasitic activity against promastigote form of Leishmania amazonensis IFLA/BR/67/PH8 after 48 hrs by MTT assay; type: functional, organism-based; settings: IFLA/BR/67/PH8, 48 h
In short: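 Promastigotes kept at 23 °C in Schneider's medium with 20% heat-inactivated FCS, pH 7.2; plated at 1 × 10⁷/well. Screening at 100 µM in triplicate, then six-point dilutions in duplicate for compounds exceeding 50% inhibition. After 48 h, MTT added for 4 h, stopped with isopropanol/SDS, OD 570 nm read; IC50 from curve; three independent experiments.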

Trypanosoma cruzi [3] = assay: Trypanocidal activity against intracellular trypomastigote form of Trypanosoma cruzi Tulahuen expressing beta-galactosidase infected in mouse L929 cells after 7 days by microplate reader analysis; type: functional, organism-based; settings: L929, 168 h
PBMC = assay: Inhibition of cell proliferation of phytohemagglutinin-induced human PBMC; type: cell-based

SMILES	IC50 (Trypanosoma cruzi [1])	Ratio IC50 [2]	IC50 (Leishmania amazonensis)	IC50 (Trypanosoma cruzi [3])	IC50 (PBMC)
O=C(O)c1ccc(CBr)cc1	> 1000 µM	<0.9	> 100 µM	> 500 µM	88.8 µM
O=C(O)c1ccc(CBr)c([N+](=O)[O-])c1	> 1000 µM	<3.4	> 100 µM	> 500 µM	344 µM
COC(=O)c1ccc(CBr)c([N+](=O)[O-])c1	> 1000 µM	1.1	39.3 µM	> 500 µM	44.1 µM
O=C(O)c1ccc(CO)c([N+](=O)[O-])c1	> 1000 µM		> 100 µM		
O=C(NCCO)c1ccc(CBr)c([N+](=O)[O-])c1	> 1000 µM	2.3	23.1 µM		53.9 µM
O=C(NCCO)c1ccc(CCl)c([N+](=O)[O-])c1	> 1000 µM	16.1	59.5 µM		960 µM
O=C(NCCCl)c1ccc(CCl)c([N+](=O)[O-])c1	> 1000 µM	21.7	50.6 µM		1100 µM
O=C(NCCO)c1ccc(CCl)cc1	> 1000 µM	<3.3	> 100 µM		330 µM
O=C(Cn1ccnc1[N+](=O)[O-])NCc1ccccc1 [BENZNIDAZOLE]	3.8 µM				
